From publication PMC11522000 (Nature Microbiology, 2024)
Values joined by “and” are separate entries in the source; they are usually repeats but may differ in a detail not shown here. Equal entries are not always repeated. “Also recorded” adds a separate entry of the source. Where two headings read alike, the source gives them in different places.

Tests used:
[1] = system: CYP3A4 / 1A2 / 2B6; test: CYP3A4 / 1A2 / 2B6 hepatocyte induction assay; assay type: in vitro ADME
[2] = system: HepG2; test: Cytotoxicity assay; assay type: cell-based, human
[3] = molecular target: CYP3A4 (Homo sapiens, UniProt P08684); test: CYP3A4 time-dependent inhibition; assay type: in vitro ADME
CYP3A4, sequence (P08684 whole entry): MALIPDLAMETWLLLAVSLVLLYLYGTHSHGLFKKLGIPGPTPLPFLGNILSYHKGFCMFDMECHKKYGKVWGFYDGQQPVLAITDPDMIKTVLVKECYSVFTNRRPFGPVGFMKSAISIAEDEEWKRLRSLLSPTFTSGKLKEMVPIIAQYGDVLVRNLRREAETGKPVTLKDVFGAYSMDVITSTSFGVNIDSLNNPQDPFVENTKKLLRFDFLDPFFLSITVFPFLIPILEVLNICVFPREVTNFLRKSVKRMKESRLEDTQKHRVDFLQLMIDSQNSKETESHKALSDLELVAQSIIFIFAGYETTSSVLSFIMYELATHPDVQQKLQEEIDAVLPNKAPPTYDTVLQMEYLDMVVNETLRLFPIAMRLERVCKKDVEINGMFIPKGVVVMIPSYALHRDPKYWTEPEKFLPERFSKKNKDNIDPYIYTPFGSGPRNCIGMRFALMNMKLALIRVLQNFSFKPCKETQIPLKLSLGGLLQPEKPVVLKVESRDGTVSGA

[4] = Plasma stability; assay type: in vitro ADME; settings: rat
Summary of the method: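 Test compound was added to plasma and incubated at 37 °C in a shaking water bath, with samples taken at sequential timepoints. Samples were quenched with ice-cold acetonitrile and analysed by LC-MS/MS, and half-life was calculated from the depletion rate.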

[5] = system: C. parvum; test: Host cell invasion assay; assay type: cell-based, Cryptosporidium parvum; settings: HCT-8, 3 h; EDI048 and KDU731 20 µM, wiskostatin 11.3 µM
Summary of the method: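 HCT-8 monolayers were 95–100% confluent. Compounds were added at twice the final concentration 1 h before infection with 50,000 primed oocysts per well. Plates were kept 3 h at 37 °C, 5% CO2, then washed with PBS-0.1% Tween 20, fixed in 4% PFA for 15 min at room temperature, permeabilized with 0.25% Triton X-100 and blocked in 4% BSA. Vacuoles were stained with fluorescein-VVL and nuclei with Hoechst, then imaged.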

[6] = PAMPA; assay type: in vitro ADME
[7] = system: C. parvum; test: Mouse efficacy study; assay type: in vivo, C57BL/6 IFN-γ-knockout mice; settings: for log reduction in faecal oocyst shedding / log reduction in oocyst shedding: IFN-γ KO mouse, 5 days; for log reduction in faecal oocyst shedding: 10 mg kg^−1 oral
[8] = system: C. hominis; test: Cytopathic effect; assay type: cell-based, Cryptosporidium hominis; settings: read-out: Ch CPE EC50, HCT-8, 48 h
Summary of the method: (§1)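 HCT-8 cells were grown at 37 °C, 5% CO2 in RPMI-1640 with 10% heat-inactivated FBS. Oocysts were excysted in 10 mM HCl/HBSS for 10 min at 37 °C, then in 2 mM sodium taurocholate in L-15/UltraCULTURE medium for 5 min. Infected cells were seeded onto pre-spotted compound (10-point, 3-fold dilution; DMSO and reference-inhibitor controls) and incubated 48 h. Cells were then lysed for a viability read-out, and concentration-response curves were fitted.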

[9] = system: C. parvum; test: Cytopathic effect; assay type: cell-based, Cryptosporidium parvum; settings: for EC50: read-out: Cp CPE EC50, C. parvum, HCT-8, 48 h
Summary of the method: as §1

[10] = Hepatocytes metabolic stability; assay type: in vitro ADME; settings: human
Summary of the method: (§2)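 Test compound was incubated with liver microsomes or hepatocytes of each species, and parent depletion was quantified by LC-MS/MS. From this, in vitro half-life and intrinsic clearance were derived, along with predicted metabolic clearance and hepatic extraction ratio.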

[11] = molecular target: T1, CpPI(4)K (Cryptosporidium parvum, UniProt Q5CVD3); test: PI; assay type: biochemical, C. parvum; settings: CpPI(4)K IC50, 3 μM ATP
T1 sequence (Q5CVD3 1-1114): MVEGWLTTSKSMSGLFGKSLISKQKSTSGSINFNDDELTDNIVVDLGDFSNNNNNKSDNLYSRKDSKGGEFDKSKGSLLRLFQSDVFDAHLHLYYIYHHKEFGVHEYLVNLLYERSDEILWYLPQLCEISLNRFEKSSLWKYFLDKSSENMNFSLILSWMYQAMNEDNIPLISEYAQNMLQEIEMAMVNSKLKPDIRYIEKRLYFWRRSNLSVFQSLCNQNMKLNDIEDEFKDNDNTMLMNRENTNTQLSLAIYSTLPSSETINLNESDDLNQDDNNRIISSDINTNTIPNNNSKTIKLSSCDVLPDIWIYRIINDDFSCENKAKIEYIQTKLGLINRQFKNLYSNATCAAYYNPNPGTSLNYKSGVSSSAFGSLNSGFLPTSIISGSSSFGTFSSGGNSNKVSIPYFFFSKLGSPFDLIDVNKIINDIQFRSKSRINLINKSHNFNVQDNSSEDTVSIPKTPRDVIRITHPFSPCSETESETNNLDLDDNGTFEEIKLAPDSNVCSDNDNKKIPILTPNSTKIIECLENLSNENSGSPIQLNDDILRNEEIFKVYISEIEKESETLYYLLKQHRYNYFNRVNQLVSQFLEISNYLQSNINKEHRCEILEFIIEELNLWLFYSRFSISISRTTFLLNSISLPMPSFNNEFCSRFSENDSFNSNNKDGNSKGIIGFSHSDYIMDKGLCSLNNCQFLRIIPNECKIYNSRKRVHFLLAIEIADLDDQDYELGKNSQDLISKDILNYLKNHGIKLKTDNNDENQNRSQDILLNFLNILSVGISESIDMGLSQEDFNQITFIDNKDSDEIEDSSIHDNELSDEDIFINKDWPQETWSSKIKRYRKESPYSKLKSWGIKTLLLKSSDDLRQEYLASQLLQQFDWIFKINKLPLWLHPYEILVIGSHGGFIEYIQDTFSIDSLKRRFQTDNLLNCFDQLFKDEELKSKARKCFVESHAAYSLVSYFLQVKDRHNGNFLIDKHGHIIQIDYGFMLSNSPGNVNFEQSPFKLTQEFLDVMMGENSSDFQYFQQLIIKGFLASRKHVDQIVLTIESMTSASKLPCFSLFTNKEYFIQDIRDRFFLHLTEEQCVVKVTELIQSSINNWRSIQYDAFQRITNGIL
Summary of the method: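 Enzyme was pre-incubated with compound for 5 min at room temperature. The reaction was started with substrate mix at twice final strength (PI, ATP, Tris-HCl pH 7.5, DTT, 0.05% Triton X-100, MnCl2) and run 50 min at room temperature. ADP was measured by ADP-Glo luminescence. IC50s came from in-plate duplicate 10-point 3-fold dilutions, with DMSO and reference-inhibitor controls. The C. parvum enzymes (wild type and mutants) were full-length proteins expressed from baculovirus in Sf21 cells.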

[12] = Liver microsomes metabolic stability; assay type: in vitro ADME; settings: human
Summary of the method: as §2

[13] = system: human peripheral blood lymphocytes; test: In vitro human lymphocyte; assay type: cell-based; settings: EDI048: near cytotoxic concentrations
Summary of the method: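 Lymphocytes came from pooled blood of two donors. The assay was run under GLP and OECD guidelines, and micronuclei were scored on slides by fluorescence microscopy.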

[14] = system: 3T3 fibroblast cells; test: In vitro 3T3 NRU phototoxicity test; assay type: cell-based
Summary of the method: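 This followed OECD 432. 3T3 fibroblasts in 96-well plates were exposed to a concentration range of test compound, up to its solubility limit in HBSS, and viability was read by neutral red uptake.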

SMILES | CYP3A4 / 1A2 / 2B6 hepatocyte induction assay [1] | SI (selectivity index) HepG2 CC50 / C. parvum EC50 ratio [2] | Time dependent inhibition 3A4 [3] | half-life [4] [min] | sporozoite invasion [5] | PAMPA (% calc fraction absorbed) [6] [%] | log reduction in faecal oocyst shedding [7] | EC50 [9] [nM] | half-life ([10]; hepatocytes) [min] | IC50 [11] [nM] | Microsomal ER [12] [%] | In vitro Human lymphocyte MN induction [13] | Phototoxicity [14] | Phototoxicity PIF value [14] | also measured
CN(C(=O)c1ccn2ncc(-c3ccc(C(N)=O)cc3)c2c1)c1ccc(C#N)cn1 [KDU731, 3–(4-carbamoylphenyl)-N-(5-cyanopyridin-2-yl)-N-methylpyrazolo [1,5-a]pyridine-5-carboxamide, reference compound] | Non-inducer | > 100 | Negative | > 120 | inactive | 34.7 | ~ 3 log | 100 | 57.9 | 17 ± 8 | 39 | induce micronuclei; also recorded: Positive | Negative | 3.1 | effect of intravenous injection on parasite load ([7]; i.v. 1 mg kg^−1, exposure similar to oral): negligible effects on the parasite load; EC50 ([8]; C. hominis): 130 nM; EC90 ([9]; Cryptosporidium parvum, HCT-8, read-out: approximate C. parvum CPE assay EC90): ~500 nM; Hepatocytes ER [10]: 60%; Hepatocytes clearance [10]: 12 μl/min/million cells; microsomal CLint [12]: 13 µL/min/mg
CNC(=O)c1ccc(-c2cnn3ccc(C(=O)N(C)c4ccc(Cl)c(C(=O)OC)c4)cc23)cc1 [EDI048, methyl 2-chloro-5-(N-methyl-3-(4-(methylcarbamoyl)phenyl)pyrazolo[1,5-a]pyridine-5-carboxamido)benzoate] | Non-inducer | > 100 | Weak positive | 11.6 | inactive; also recorded: does not affect sporozoite invasion | 97 | > 3 log and 3.1 log | 50 | < 3 | 4 ± 2 | 92 | Positive^d | Negative | 1.8 | selectivity ratio at 96 h ([2]; human, HepG2 cells (ATCC CRL-10741)): > 500; CC50 ([2]; read-out: HepG2 CC50, 96 h): 28100 nM; KI (inactivation) ([3]; human): 2100 nM; log reduction in oocyst shedding ([7]; 1 mg kg^−1 oral once daily): 0.3 log; log reduction in oocyst shedding ([7]; 3 mg kg^−1 oral once daily): 1.1 log; EC50 ([8]; Cryptosporidium hominis): 50 ± 1 nM; hepatocyte CLint ([10]; hepatocytes): > 231 µL/min/1e6 cells; microsomal CLint ([12]; liver microsomes): 222 µL/min/mg
